Converted amounts (≈) assume the structure as drawn.
Key:
Assay type in all cases: functional
Aspergillus fumigatus [1] = assay: Antifungal activity against aspergillus fumigatus
Method in brief: (§1)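 A. fumigatus grown on SAB agar 3–4 d at 35 °C; conidia used as inoculum at final 1 × 10^3 cfu/mL. Broth microdilution in SAB broth, 2-fold serial dilutions of compound dissolved in ethanol or DMSO. Incubated 48 h at 35 °C. MIC read by eye as the lowest concentration with no visible growth. Amphotericin B reference.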

Candida albicans [2] = assay: Antifungal activity against candida albicans
Method in brief: (§2)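 Candida grown 24 h at 35 °C on YM agar, then 6 h at 35 °C with rotation in GYB broth (2% glucose, 1% yeast extract). Final inoculum 2 × 10^3 cfu/mL. 96-well SAB broth microdilution, 2-fold series from ethanol or DMSO solutions. 24 h at 35 °C; MIC = lowest concentration without visible growth. Amphotericin B reference.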

Cryptococcus neoformans [3] = assay: Antifungal activity against cryptococcus neoformans
Method in brief: (§3)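 C. neoformans grown on YM agar 48 h at 35 °C, then 6 h in GYB broth at 35 °C with rotation. Final inoculum 2 × 10^4 cfu/mL. SAB broth microdilution with 2-fold serial dilutions (compound in ethanol or DMSO). Incubated 48 h at 35 °C; MIC read visually as the lowest concentration with no growth. Amphotericin B reference.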

Pichia kudriavzevii = assay: Antifungal activity against candida krusei GK7831; method in brief: as §2
Candida parapsilosis = assay: Antifungal activity against candida parapsilosis CP18; details: Lodderomyces parapsilosis; method in brief: as §2
Candida tropicalis = assay: Antifungal activity against candida tropicalis 1525; method in brief: as §2
Trichophyton rubrum = assay: Antifungal activity against Trichophyton rubrum ATCC 18762
Method in brief: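 T. rubrum grown on SAB agar 5–7 d at 25 °C; conidia as inoculum, final 1 × 10^4 cfu/mL. Compounds in ethanol or DMSO, 2-fold serial dilutions in SAB broth in 96-well plates. Incubated 7 d at 25 °C. MIC taken as the lowest concentration with no visible growth versus the growth-control wells. Amphotericin B was the reference.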

Cryptococcus neoformans [4] = assay: Antifungal activity against cryptococcus neoformans MI-106; method in brief: as §3
Aspergillus fumigatus [5] = assay: Antifungal activity against aspergillus fumigatus WM-1; method in brief: as §1
Candida albicans [6] = assay: Antifungal activity against candida albicans A-26; method in brief: as §2
Candida albicans [7] = assay: Antifungal activity against candida albicans B-311; method in brief: as §2

| SMILES | MIC (Aspergillus fumigatus [1]) [µg/mL] | MIC (Candida albicans [2]) [µg/mL] | MIC (Cryptococcus neoformans [3]) [µg/mL] | further results |
| --- | --- | --- | --- | --- |
| O=C(NCC1=CC=C(CO)SS1)Nc1ccccc1O | > 100 | > 100 | > 100 | – |
| CO/N=C/C1=CC=C(/C=N/OC)SS1 | 6.3 (≈ 27.4 µM) | 0.8 (≈ 3.47 µM) | 1.6 (≈ 6.95 µM) | – |
| O=C(OCC1=CC=C(COC(=O)c2ccccc2)SS1)c1ccccc1 | > 100 | > 100 | > 100 | – |
| OCC1=CC=C(COc2cc(C(F)(F)F)ccc2Cl)SS1 | 6.3 (≈ 17.8 µM) | 1.6 (≈ 4.51 µM) | 1.6 (≈ 4.51 µM) | – |
| O=[N+]([O-])c1ccc(OCC2=CC=C(CO)SS2)nc1 | 0.4 (≈ 1.34 µM) | 0.2 (≈ 0.67 µM) | 0.1 (≈ 0.335 µM) | – |
| O=C(OCC1=CC=C(CO)SS1)C1CC1 | 0.4 (≈ 1.64 µM) | 3.1 (≈ 12.7 µM) | 1.6 (≈ 6.55 µM) | MIC (Pichia kudriavzevii): 1.25 µg/mL (≈ 5.12 µM); MIC (Candida parapsilosis): 2.5 µg/mL (≈ 10.2 µM); MIC (Candida tropicalis): 1.25 µg/mL (≈ 5.12 µM); MIC (Trichophyton rubrum): 0.31 µg/mL (≈ 1.27 µM) |
| [N-]=[N+]=NCC1=CC=C(CO)SS1 | 0.25 (≈ 1.24 µM) | 0.25 (≈ 1.24 µM) | 0.25 (≈ 1.24 µM) | – |
| CC(=O)OCC1=CC=C(CO)SS1 | 0.4 (≈ 1.83 µM) | 3.1 (≈ 14.2 µM) | 0.2 (≈ 0.916 µM) | MIC (Pichia kudriavzevii): 1.25 µg/mL (≈ 5.73 µM); MIC (Candida parapsilosis): 1.25 µg/mL (≈ 5.73 µM); MIC (Candida tropicalis): 1.25 µg/mL (≈ 5.73 µM); MIC (Trichophyton rubrum): 0.31 µg/mL (≈ 1.42 µM) |
| OCC1=CC=C(COc2ccccc2C(F)(F)F)SS1 | 50 (≈ 156 µM) | 25 (≈ 78 µM) | 6.3 (≈ 19.7 µM) | – |
| O=C(OCC1=CC=C(COC(=O)c2ccncc2)SS1)c1ccncc1 | 2 (≈ 5.18 µM) | 2 (≈ 5.18 µM) | – | – |
| OCC1=CC=C(CSc2nnnn2-c2ccc(O)cc2)SS1 | 12.5 (≈ 35.5 µM) | 25 (≈ 70.9 µM) | 6.3 (≈ 17.9 µM) | – |
| CN(C)c1cccc(OCC2=CC=C(CO)SS2)c1 | 100 (≈ 338 µM) | > 50 | 50 (≈ 169 µM) | – |
| CC(=O)NCC1=CC=C(CO)SS1 | > 100 | > 100 | 100 (≈ 460 µM) | – |
| CC(C)C(=O)OCC1=CC=C(COC(=O)C(C)C)SS1 | 6.3 (≈ 19.9 µM) | > 100 | 12.5 (≈ 39.5 µM) | – |
| OCC1=CC=C(COc2cccc(O)c2)SS1 | > 100 | 50 (≈ 186 µM) | 100 (≈ 373 µM) | – |
| COC(=O)c1ccccc1OCC1=CC=C(CO)SS1 | 12.5 (≈ 40.3 µM) | 6.3 (≈ 20.3 µM) | 6.3 (≈ 20.3 µM) | – |
| O=C(NCC1=CC=C(CO)SS1)c1ccccc1O | > 100 | > 100 | 100 (≈ 339 µM) | – |
| O=C(OCC1=CC=C(CO)SS1)c1ccncc1 | 1.6 (≈ 5.69 µM) | 3.1 (≈ 11 µM) | – | – |
| CC(=O)OCC1=CC=C(COC(C)=O)SS1 | 0.63 (≈ 2.42 µM) | 1.25 (≈ 4.8 µM) | 0.63 (≈ 2.42 µM) | – |

| SMILES | MIC (Aspergillus fumigatus [1]) [µg/mL] | MIC (Candida albicans [2]) [µg/mL] | MIC (Cryptococcus neoformans [3]) [µg/mL] | further results |
| --- | --- | --- | --- | --- |
| OCC1=CC=C(COc2ccccc2)SS1 | 25 (≈ 99.1 µM) | 25 (≈ 99.1 µM) | 12.5 (≈ 49.5 µM) | – |
| OCC1=CC=C(COc2ccccc2F)SS1 | 3.1 (≈ 11.5 µM) | 3.1 (≈ 11.5 µM) | 1.6 (≈ 5.92 µM) | – |
| CCOC(=O)/C=C/C1=CC=C(CO)SS1 | 25 (≈ 102 µM) | 12.5 (≈ 51.2 µM) | 6.3 (≈ 25.8 µM) | – |
| OCC1=CC=C(COCC(O)CO)SS1 (stereo unspecified) | > 100 | > 100 | > 100 | – |
| O=C(OCC1=CC=C(COC(=O)C2CCCC2)SS1)C1CCCC1 | > 250 | > 250 | – | – |
| OCC1=CC=C(COc2cccnc2)SS1 | 3.1 (≈ 12.2 µM) | 3.1 (≈ 12.2 µM) | 1.6 (≈ 6.32 µM) | – |
| O=C(OCC1=CC=C(CO)SS1)c1ccccc1O | 0.2 (≈ 0.675 µM) | 0.2 (≈ 0.675 µM) | 0.2 (≈ 0.675 µM) | – |
| CO/N=C/C1=CC=C(CO)SS1 | 6.3 (≈ 31 µM) | 6.3 (≈ 31 µM) | 6.3 (≈ 31 µM) | – |
| CC1(C)OCC(COCC2=CC=C(COCC(O)CO)SS2)O1 (stereo unspecified) | > 100 | > 100 | > 100 | – |
| Cc1ccc(S(=O)(=O)NC(=O)OCC2=CC=C(CO)SS2)cc1 | 100 (≈ 268 µM) | 100 (≈ 268 µM) | 50 (≈ 134 µM) | – |
| O=C(OCC1=CC=C(CO)SS1)C1CCCC1 | 3.1 (≈ 11.4 µM) | 6.3 (≈ 23.1 µM) | – | – |
| O=C(Nc1ccccc1O)OCC1=CC=C(CO)SS1 | 50 (≈ 161 µM) | 100 (≈ 321 µM) | 50 (≈ 161 µM) | – |
| COC(=O)c1cccc(OCC2=CC=C(CO)SS2)c1 | 25 (≈ 80.5 µM) | 3.1 (≈ 9.99 µM) | 6.3 (≈ 20.3 µM) | – |
| COC(=O)c1ccc(OCC2=CC=C(CO)SS2)cc1 | 12.5 (≈ 40.3 µM) | 3.1 (≈ 9.99 µM) | 3.1 (≈ 9.99 µM) | – |
| N#CC1=CC=C(CO)SS1 | 1.6 (≈ 9.34 µM) | 0.8 (≈ 4.67 µM) | 0.8 (≈ 4.67 µM) | – |
| O=CC1=CC=C(C=O)SS1 | 6.3 (≈ 36.6 µM) | 1.6 (≈ 9.29 µM) | 1.6 (≈ 9.29 µM) | – |
| O=c1ccccn1CC1=CC=C(CO)SS1 | > 100 | > 100 | 12.5 (≈ 49.3 µM) | – |
| O=c1ccc(=O)n(CC2=CC=C(CO)SS2)[nH]1 | > 100 | > 100 | > 100 | – |
| CCC(=O)OCC1=CC=C(COC(=O)CC)SS1 | 3.1 (≈ 10.7 µM) | 12.5 (≈ 43.3 µM) | 6.3 (≈ 21.8 µM) | – |

| SMILES | MIC (Aspergillus fumigatus [1]) [µg/mL] | MIC (Candida albicans [2]) [µg/mL] | MIC (Cryptococcus neoformans [3]) [µg/mL] | further results |
| --- | --- | --- | --- | --- |
| [N-]=[N+]=NCC1=CC=C(CCl)SS1 | 50 (≈ 228 µM) | 25 (≈ 114 µM) | 6.3 (≈ 28.7 µM) | – |
| C#Cc1cccc(OCC2=CC=C(CO)SS2)c1 | 6.3 (≈ 22.8 µM) | 1.6 (≈ 5.79 µM) | 1.6 (≈ 5.79 µM) | – |
| O=c1ccc([N+](=O)[O-])cn1CC1=CC=C(CO)SS1 | > 100 | > 100 | 100 (≈ 335 µM) | – |
| OCC1=CC=C(COc2ccccc2O)SS1 | 12.5 (≈ 46.6 µM) | 6.3 (≈ 23.5 µM) | 25 (≈ 93.2 µM) | – |
| OCC1=CC=C(COc2ccccn2)SS1 | 3.1 (≈ 12.2 µM) | 3.1 (≈ 12.2 µM) | 3.1 (≈ 12.2 µM) | – |
| O/N=C/C1=CC=C(/C=N/O)SS1 | 0.4 (≈ 1.98 µM) | 0.1 (≈ 0.494 µM) | 0.8 (≈ 3.96 µM) | MIC (Pichia kudriavzevii): 6.3 µg/mL (≈ 31.1 µM); MIC (Candida parapsilosis): 0.2 µg/mL (≈ 0.989 µM); MIC (Cryptococcus neoformans [4]): 1.6 µg/mL (≈ 7.91 µM); MIC (Aspergillus fumigatus [5]): 0.2 µg/mL (≈ 0.989 µM); MIC (Candida tropicalis): 1.6 µg/mL (≈ 7.91 µM); MIC (Candida albicans [6]): 0.2 µg/mL (≈ 0.989 µM); MIC (Trichophyton rubrum): 0.05 µg/mL (≈ 0.247 µM); MIC (Candida albicans [7]): 0.1 µg/mL (≈ 0.494 µM) |
| OCC1=CC=C(/C=N/O)SS1 | 1.6 (≈ 8.45 µM) | 1.6 (≈ 8.45 µM) | 1.6 (≈ 8.45 µM) | MIC (Pichia kudriavzevii): 6.3 µg/mL (≈ 33.3 µM); MIC (Candida parapsilosis): 3.1 µg/mL (≈ 16.4 µM); MIC (Cryptococcus neoformans [4]): 1.6 µg/mL (≈ 8.45 µM); MIC (Aspergillus fumigatus [5]): 1.6 µg/mL (≈ 8.45 µM); MIC (Candida tropicalis): 6.3 µg/mL (≈ 33.3 µM); MIC (Candida albicans [6]): 1.6 µg/mL (≈ 8.45 µM); MIC (Trichophyton rubrum): 0.8 µg/mL (≈ 4.23 µM); MIC (Candida albicans [7]): 1.6 µg/mL (≈ 8.45 µM) |
| CC1(C)OCC(COCC2=CC=C(COCC3COC(C)(C)O3)SS2)O1 (stereo unspecified) | > 100 | > 100 | > 100 | – |
| CC1(C)OCC(COCC2=CC=C(CO)SS2)O1 (stereo unspecified) | > 100 | > 100 | > 100 | – |
| O=C(OCC1=CC=C(COC(=O)c2ccccc2O)SS1)c1ccccc1O | > 250 | > 250 | – | – |
| COC(=O)/C=C/C1=CC=C(CO)SS1 | 6.3 (≈ 27.4 µM) | 6.3 (≈ 27.4 µM) | 6.3 (≈ 27.4 µM) | – |
| O=C(OCC1=CC=C(COC(=O)C2CC2)SS1)C1CC1 | 1.6 (≈ 5.12 µM) | 6.3 (≈ 20.2 µM) | 3.1 (≈ 9.92 µM) | – |
| OCC1=CC=C(CO)SS1 | 2 (≈ 11.3 µM) | 16 (≈ 90.8 µM) | 31 (≈ 176 µM) | – |
| O=C(OCC1=CC=C(CO)SS1)c1ccccc1 | 3.1 (≈ 11.1 µM) | 6.3 (≈ 22.5 µM) | 3.1 (≈ 11.1 µM) | – |
| N#C/C=C/C1=CC=C(CO)SS1 | 6.3 (≈ 31.9 µM) | 12.5 (≈ 63.4 µM) | 3.1 (≈ 15.7 µM) | – |
| O=C(OCC1=CC=C(COC(=O)c2cccnc2)SS1)c1cccnc1 | 2 (≈ 5.18 µM) | 2 (≈ 5.18 µM) | – | – |
| OCC1=CC=C(COc2ccc(-n3ccnc3)cc2)SS1 | 100 (≈ 314 µM) | 12.5 (≈ 39.3 µM) | 100 (≈ 314 µM) | – |
| OCC1=CC=C(COc2ccc(O)nn2)SS1 | > 100 | > 100 | > 100 | – |

Reference: ChEMBL document CHEMBL1128433, “Novel 1,2-dithiins: synthesis, molecular modeling studies, and antifungal activity” (1995)
